The assay deals with Replicase polyprotein 1a (Severe acute respiratory syndrome-related coronavirus, UniProt P0C6U8). The assay is described as follows: Inhibition of SARS coronavirus 3CL-protease by fluorescence assay. An outline of the steps: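 Protease inhibition was measured by a fluorometric assay. Substrate concentration was held constant while inhibitor concentration was varied, and the kinetic parameters gave Ki values.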

As to `CCc1c(C(=O)N[C@@H](CC(C)C)C(=O)N[C@@H](C[C@@H]2CCNC2=O)C(=O)c2nc3ccccc3s2)[nH]c2ccc(OC)cc12`, the Ki was 7500 nM. The result for `CC(C)C[C@H](NC(=O)c1cc2ccccc2o1)C(=O)N[C@@H](C[C@@H]1CCNC1=O)C(=O)c1nc2ccccc2s1` reads 14000 nM. Next, `CC(C)C[C@H](NC(=O)c1ccc[nH]1)C(=O)N[C@@H](C[C@@H]1CCNC1=O)C(=O)c1nc2ccccc2s1`: 1700 nM. Next, `COc1ccc2[nH]c(C(=O)N[C@@H](CC(C)C)C(=O)N[C@@H](C[C@@H]3CCNC3=O)C(=O)c3nc4ccccc4s3)c(C)c2c1`: 6700 nM; `CC(C)C[C@H](NC(=O)c1cc2c(OC(C)C)cccc2[nH]1)C(=O)N[C@@H](C[C@@H]1CCNC1=O)C(=O)c1nc2ccccc2s1`: 48 nM; `CC(C)C[C@H](NC(=O)c1nc2ccccc2s1)C(=O)N[C@@H](C[C@@H]1CCNC1=O)C(=O)c1nc2ccccc2s1`: 800 nM. `CC(C)C[C@H](NC(=O)C1CCC(=O)N1)C(=O)N[C@@H](C[C@@H]1CCNC1=O)C(=O)c1nc2ccccc2s1` (mixture of isomers) came in with a Ki of 2700 nM. In turn, `CC(C)C[C@H](NC(=O)c1cc2cc(O)ccc2[nH]1)C(=O)N[C@@H](C[C@@H]1CCNC1=O)C(=O)c1nc2ccccc2s1` displayed a Ki of 160 nM. Next, `CC(C)C[C@H](NC(=O)C1Cc2ccccc2N1)C(=O)N[C@@H](C[C@@H]1CCNC1=O)C(=O)c1nc2ccccc2s1` (stereo partly specified): 120 nM. Next, `CC(C)C[C@H](NC(=O)c1c[nH]c2ccccc12)C(=O)N[C@@H](C[C@@H]1CCNC1=O)C(=O)c1nc2ccccc2s1`: 680 nM. `COc1ccc2cc(C(=O)N[C@@H](CC(C)C)C(=O)N[C@@H](C[C@@H]3CCNC3=O)C(=O)c3nc4ccccc4s3)[nH]c2c1` registered a Ki of 330 nM.

A word on the Ki: it is the dissociation constant of the complex between target and ligand, obtained from inhibition or displacement.

For the origin of these results see ChEMBL document CHEMBL2434960 (Eur J Med Chem, 2013).
